This note sets out measurements from ChEMBL document CHEMBL1926513, “Synthesis of novel cinnamanilides as potential immunosuppressive agents” (Eur J Med Chem, 2012).

Series [1] can be described thus: Immunosuppressive activity in BALB/c mouse splenocytes assessed as inhibition of CD3/CD28-induced cell proliferation at 5 ug/mL after 48 hrs by MTT assay. The class given is functional. As to conditions: Splenocyte. The gist of the method: (§1)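 Splenocytes from 6 to 8 week-old BALB/c mice (erythrocytes lysed with ammonium chloride, washed in PBS/2% FBS) plated at 5 × 10⁵ cells/well in RPMI 1640 with 10% FBS and antibiotics; CD3/CD28 co-stimulation with compound ([…] as printed for single-concentration screen, or a concentration series for IC50) for 48 h; survival by MTT.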

Series [2] is described as follows: Immunosuppressive activity in BALB/c mouse splenocytes assessed as inhibition of CD3/CD28-induced cell proliferation after 48 hrs by MTT assay. The class given is functional, cell-based. The settings on record: Splenocyte. Put shortly: as §1
A further series has as its system Splenocyte. Description: Cytotoxicity against CD3/CD28-induced BALB/c mouse splenocytes at 1 to 10 ug/mL after 48 hrs by MTT assay. It counts as functional, cell-based. The gist of the method: (§2)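 Spleen cells from 6 to 8 week-old BALB/c mice, single-cell suspension, erythrocytes depleted with ammonium chloride, washed in PBS/2% FBS; 5 × 10⁵ cells/well in RPMI 1640 with 10% FBS, penicillin, streptomycin; unstimulated or CD3/CD28-co-stimulated cells exposed to varied compound concentrations for 48 h; viability by MTT. Compounds from DMSO stocks diluted in RPMI-1640/10% FBS.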

Series [3] in a line: Cytotoxicity against BALB/c mouse splenocytes at 1 to 10 ug/mL after 48 hrs by MTT assay. As to conditions: splenocyte. The class given is cell-based. The gist of the method:
as §2

Activity calls are given as the source filed them. The rule behind the calls is not given here. Where only a bound is given, the exact number is not on record here.

As for `CO/C(=C\c1ccc(Cl)cc1)C(=O)Nc1ccc(OC)cc1`, the inhibition at 5 µg/mL in series [1] was less than 50%. As for `CO/C(=C\c1ccccc1)C(=O)Nc1ccc(F)cc1`, in series [1], the inhibition at 5 µg/mL is more than 50%. Moreover, the IC50 in series [2] was 4.94 µM.

As to `CO/C(=C\c1ccc(F)cc1)C(=O)Nc1ccc(C)cc1`, the inhibition at 5 µg/mL in series [1] is less than 50%. For `CO/C(=C\c1ccc(Cl)cc1)C(=O)Nc1ccc(C(C)C)cc1`, the inhibition at 5 µg/mL in series [1] was less than 50%. Same read-out and setting: the value for `CO/C(=C\c1ccc(Br)cc1)C(=O)Nc1ccc(Cl)cc1` was less than 50%; that for `CO/C(=C\c1ccc(OC)cc1)C(=O)Nc1ccc(OC)cc1` was less than 50%. For `CO/C(=C\c1ccc(F)cc1)C(=O)Nc1ccc(Cl)cc1`, the inhibition at 5 µg/mL in series [1] is more than 50%. In addition, the IC50 in series [2] is 9.48 µM.

Take `CO/C(=C\c1ccc(Br)cc1)C(=O)Nc1ccc(C)cc1`: the inhibition at 5 µg/mL in series [1] was more than 50%. In addition, the IC50 in series [2] is 12.9 µM. With `CO/C(=C\c1ccc(Br)cc1)C(=O)Nc1ccc(OC)cc1`, in series [1], the inhibition at 5 µg/mL is less than 50%.

On to `CO/C(=C\c1ccccc1)C(=O)Nc1ccc(C(C)C)cc1`, for which, in series [1], the inhibition at 5 µg/mL was more than 50%. For the same compound, the IC50 in series [2] worked out at 3.46 µM. For the same compound, the outcome in the series with Splenocyte was Active. The Activity result in series [3] is “Non-toxic”. For `CO/C(=C\c1ccc(OC)cc1)C(=O)Nc1ccc(Br)cc1`, in that order: more than 50%, 1.77 µM, “Active” and “Non-toxic”. On to `CO/C(=C\c1ccccc1)C(=O)Nc1ccc(C)cc1`, for which the inhibition at 5 µg/mL in series [1] is more than 50%. Further, the IC50 in series [2] worked out at 16.6 µM. Turning to `CO/C(=C\c1ccc(F)cc1)C(=O)Nc1ccc(F)cc1`, in series [1], the inhibition at 5 µg/mL was less than 50%.

In the case of `CO/C(=C\c1ccc(OC)cc1)C(=O)Nc1ccccc1`, the inhibition at 5 µg/mL in series [1] is less than 50%. In the case of `CO/C(=C\c1ccccc1)C(=O)Nc1ccccc1`, the inhibition at 5 µg/mL in series [1] was more than 50%. Also, the IC50 in series [2] came out at 15.2 µM. Consider `CO/C(=C\c1ccc(F)cc1)C(=O)Nc1ccc(C(C)C)cc1`, for which the inhibition at 5 µg/mL in series [1] was more than 50%. Further, in series [2], the IC50 was found to be 4.66 µM. Also, the outcome with Splenocyte was Active. Moreover, the Activity entry in series [3] is listed as “Non-toxic”.

Turning to `CO/C(=C\c1ccc(Br)cc1)C(=O)Nc1ccc(Br)cc1`, the inhibition at 5 µg/mL in series [1] is less than 50%. For `CO/C(=C\c1ccccc1)C(=O)Nc1ccc(Cl)cc1`, the inhibition at 5 µg/mL in series [1] was more than 50%. Moreover, in series [2], the IC50 stood at 17 µM. With `CO/C(=C\c1ccccc1)C(=O)Nc1ccc(Br)cc1`, the inhibition at 5 µg/mL in series [1] was less than 50%. The same measure, in the same setting: the same measure for `CO/C(=C\c1ccc(OC)cc1)C(=O)Nc1ccc(F)cc1`: less than 50%; for `CO/C(=C\c1ccc(Br)cc1)C(=O)Nc1ccc(C(C)C)cc1`: less than 50%; for `CO/C(=C\c1ccc(Cl)cc1)C(=O)Nc1ccccc1`: less than 50%. With `CO/C(=C\c1ccc(Cl)cc1)C(=O)Nc1ccc(Br)cc1`, the inhibition at 5 µg/mL in series [1] was more than 50%. Also, the IC50 in series [2] amounted to 11 µM. On the same counts, the results for `CO/C(=C\c1ccc(Cl)cc1)C(=O)Nc1ccc(F)cc1` are more than 50% and 14 µM. Regarding `CO/C(=C\c1ccc(F)cc1)C(=O)Nc1ccccc1`, the inhibition at 5 µg/mL in series [1] is less than 50%. On the same count and under the same terms, the same measure for `CO/C(=C\c1ccc(Br)cc1)C(=O)Nc1ccc(F)cc1`: less than 50%; for `CO/C(=C\c1ccc(F)cc1)C(=O)Nc1ccc(Br)cc1`: less than 50%; for `CO/C(=C\c1ccc(Cl)cc1)C(=O)Nc1ccc(Cl)cc1`: less than 50%. With `CO/C(=C\c1ccc(F)cc1)C(=O)Nc1ccc(OC)cc1`, the inhibition at 5 µg/mL in series [1] is more than 50%. In series [2], the IC50 worked out at 13.5 µM. On the same counts, the results for `CO/C(=C\c1ccc(Cl)cc1)C(=O)Nc1ccc(C)cc1` are more than 50% and 12.7 µM. On the same counts, the results for `CO/C(=C\c1ccc(OC)cc1)C(=O)Nc1ccc(Cl)cc1` are more than 50% and 14.7 µM.

Consider `CO/C(=C\c1ccc(OC)cc1)C(=O)Nc1ccc(C(C)C)cc1`, for which the inhibition at 5 µg/mL in series [1] was less than 50%. On the same count and under the same terms, the value for `CO/C(=C\c1ccc(Br)cc1)C(=O)Nc1ccccc1` was less than 50%; that for `CO/C(=C\c1ccccc1)C(=O)Nc1ccc(OC)cc1` was less than 50%. With `CO/C(=C\c1ccc(OC)cc1)C(=O)Nc1ccc(C)cc1`, in series [1], the inhibition at 5 µg/mL was more than 50%. The IC50 in series [2] turned out to be 0.94 µM. The result in the series with Splenocyte was Active. In addition, in series [3], the Activity result is “Non-toxic”.
